Measured values: ChEMBL document CHEMBL5390255, “Expanding the squaramide library as mycobacterial ATP synthase inhibitors: Innovative synthetic pathway and biological evaluation” (Bioorg Med Chem, 2023)
In brackets after ≈: the same amount, converted by molar mass. Activity calls are given as the source filed them. The calls are words filed in the database; no cut-off is given here.

Key:
[1] = system: Mycobacterium tuberculosis; assay: Antibacterial activity against Mycobacterium tuberculosis H37Ra assessed as bacterial growth inhibition incubated for 7 days by broth microdilution method; format: functional; conditions: time 7 day
In short: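 H37Ra-Lux luminescent broth microdilution. Cultures in 7H9/OADC/tyloxapol/glycerol at 1x10⁴ RLU/well. 2-fold nine-point dilution from final 100 µM, DMSO ≤0.5%, in triplicate, with bedaquiline reference. Incubated 7 days at 37 °C; luminescence read after n-decanal injection. MIC90 from variable-slope four-parameter nonlinear regression.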

[2] = Cytotoxicity against mouse RAW264.7 cells assessed as reduction of cell viability incubated for 72 hrs by Cell Titer-Glo assay; format: toxicity, cell-based
[3] = Octanol/water partition coefficient log P of the compound; format: physicochemical
In short: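 Calculated by Chemaxon as log n-octanol/water partition coefficient, not measured.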

[4] = system: Mycobacterium tuberculosis; assay: Bactericidal activity against Mycobacterium tuberculosis H37Ra assessed as bacterial growth inhibition incubated for 3 to 4 weeks by broth microdilution method; format: functional; conditions: time 3-4 weeks
In short: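 MBC: same H37Ra-Lux microdilution setup as the MIC assay. At 14 days, 2 µL per condition spotted on 7H11 agar in triplicate, and wells at and one step above MIC fully plated. Colonies counted after 3–4 weeks at 37 °C. MBC is the lowest concentration giving >99% kill.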

[5] = system: Mycobacterium tuberculosis; assay: Synergistic antibacterial activity against Mycobacterium tuberculosis H37Ra assessed as fractional inhibitory concentration index at 2 times MIC measured after 7 days in presence of clofazimine by checkerboard microdilution assay; format: functional; conditions: time 7 day
In short: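 Checkerboard with H37Ra-Lux, in triplicate. Squaramide 2-fold dilutions from 2x MIC across columns; clofazimine 2-fold dilutions from 2x MIC down rows. Luminescence read at 7 days. FICI calculated as A/MIC A + B/MIC B.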

[6] = system: Mycobacterium tuberculosis; assay: Anti-mycobacterial activity against Mycobacterium tuberculosis H37Ra infected in mouse RAW264.7 cells at 0.5 to 2 times MIC measured after 72 hrs by time-kill kinetic assay; format: functional, organism-based
In short: (§1)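 RAW 264.7 macrophages infected with H37Ra-Lux at MOI 10 for 4 h in DMEM with 5% iFBS. Extracellular bacteria were removed with 200 µg/ml amikacin for 1 h, and cells reseeded at 5x10⁴/well. […] Cells were PBS-washed, lysed in 0.1% Triton X-100, and luminescence read with n-decanal at 24, 48 and 72 h.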

[7] = Stability of compound; format: physicochemical
[8] = system: Mycobacterium tuberculosis; assay: Antibacterial activity against wild type Mycobacterium tuberculosis H37Ra incubated for 7 days by resazurin staining based microtiter assay; format: functional; conditions: 168 h, time 7 day
In short: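 Resazurin microtiter assay on H37Ra atpB K179N mutants and wild type, using exponential cultures diluted to OD 0.02. 3-fold serial dilution from 10 µM (0.002–10 µM), in triplicate. After 7 days, 0.02% resazurin added for 24 h, then fluorescence read (ex 530/em 590 nm). MIC taken from four-parameter variable-slope nonlinear regression.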

[9] = system: Mycobacterium tuberculosis; assay: Anti-mycobacterial activity against Mycobacterium tuberculosis H37Ra.mScarlet+ infected in mouse RAW264.7 cells assessed as reduction in bacterial load at 4 uM incubated for 72 hrs by 488-I Phalloidin/DAPI staining based microscopic analysis relative to control; format: functional; parameters: scale not given: the % may be the effect or the level left
In short: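 RAW 264.7 cells infected with H37Ra.mScarlet⁺, seeded on coverslips at 5x10⁵ cells/ml, and treated with compound at 0.5% final DMSO; infected cells with 0.5% DMSO as control. At 72 h cells were PBS-washed and fixed in 4% paraformaldehyde. Actin stained with phalloidin 488 (1:1000, 15 min) and nuclei with 1 µg/ml DAPI (5 min). Imaged by fluorescence microscopy at 63x.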

[10] = system: Mycobacterium tuberculosis; assay: Anti-mycobacterial activity against Mycobacterium tuberculosis H37Ra infected in mouse RAW264.7 cells at 0.5 times MIC measured after 24 hrs by time-kill kinetic assay; format: functional, organism-based; in short: as §1
[11] = system: Mycobacterium tuberculosis; assay: Anti-mycobacterial activity against Mycobacterium tuberculosis H37Ra infected in mouse RAW264.7 cells at 0.5 to 2 times MIC measured after 24 hrs by time-kill kinetic assay; format: functional, organism-based; in short: as §1
[12] = system: Mycobacterium tuberculosis; assay: Antibacterial activity against Mycobacterium tuberculosis H37Rv assessed as bacterial growth inhibition by resazurin staining based broth micro-dilution assay; format: functional
[13] = Selectivity index, ratio of MIC for antibacterial activity against Mycobacterium tuberculosis H37Rv to the IC50 for inhibition of Mycobacterium tuberculosis H37Rv ATP synthase; format: toxicity
[14] = molecular target: ATP synthase; assay: Inhibition of Mycobacterium tuberculosis H37Rv ATP synthase by luminometer analysis; format: protein-complex assay
[15] = Mycobacterium tuberculosis, H37Ra, 168 h, read-out: MIC
[16] = Mycobacterium tuberculosis, H37Ra, read-out: MBC

Structure (SMILES) | MIC [1, 15] [µM] | CC50 at 72 h [2] [µM] | logP [3] | other results
O=c1c(NCc2ccccn2)c(N2CCCCC2)c1=O | > 64 | > 64 | 1.18 | –
O=c1c(NCc2ccccn2)c(-c2ccc(C3CCNCC3)cc2)c1=O | > 64 | > 64 | 2.44 | –
O=c1c(NCc2ccccn2)c(-c2ccc(N3CCNCC3)cc2)c1=O | 19.9 (≈ 6.93 µg/mL) | > 64 | 1.91 | MBC [4, 16]: 64 µM (≈ 22.3 µg/mL)
O=c1c(NCc2ccccc2)c(NCc2ccccn2)c1=O | > 64 | > 64 | 1.67 | –
Cc1ccc2nc(Nc3c(NCc4ccccn4)c(=O)c3=O)oc2c1 | > 64 | > 64 | 2.13 | –
O=c1c(NCc2ccccn2)c(Nc2nc3ccccc3o2)c1=O | > 64 | > 64 | 1.61 | –
O=c1c(NCc2ccccn2)c(-c2ccc(N3CCSCC3)cc2)c1=O | 0.9 (≈ 0.329 µg/mL) | > 64 | 2.8 | fractional inhibitory concentration index (FICI) [5]: 0.48; Activity [6]: inactive; Stability [7]: Unstable; MBC [4, 16]: 1.2 µM (≈ 0.439 µg/mL)
O=c1c(NCc2ccccn2)c(N2CCC(c3ccccc3)CC2)c1=O | > 64 | 7.47 | 2.6 | –
O=c1c(NCc2ccccn2)c(Nc2nc3cc([N+](=O)[O-])ccc3o2)c1=O | > 64 | > 64 | 1.55 | –
O=c1c(NCc2ccccn2)c(NC2CCCCCCC2)c1=O | > 64 | > 64 | 2.63 | –
COc1nc2ccc(Br)cc2cc1[C@@H](c1ccccc1)[C@@](O)(CCN(C)C)c1cccc2ccccc12 [BEDAQUILINE] | 0.05 (≈ 0.0278 µg/mL) | – | – | MIC [8]: 0.1 µM (≈ 0.0556 µg/mL); MBC [4, 16]: 0.03 µM (≈ 0.0167 µg/mL)
O=c1c(NCc2ccccn2)c(NC2CCCCC2)c1=O | > 64 | > 64 | 1.74 | –
O=c1c(NCc2ccccn2)c(Nc2nc3cc(Cl)ccc3o2)c1=O | > 64 | > 64 | 2.22 | –
O=c1c(NCc2ccccn2)c(N2CCOCC2)c1=O | > 64 | > 64 | 0.11 | –
O=c1c(NCc2ccccn2)c(-c2ccc(N3CCCCC3)cc2)c1=O | 2.56 (≈ 0.889 µg/mL) | > 64 | 3.29 | fractional inhibitory concentration index (FICI) [5]: 0.29; Activity [9]: 80%; Activity [6]: inactive; Activity [10]: Active; MBC [4, 16]: 1.2 µM (≈ 0.417 µg/mL)
O=c1c(NCc2ccccn2)c(-c2ccc(F)cc2)c1=O | 14.9 (≈ 4.21 µg/mL) | > 64 | 2.48 | MBC [4, 16]: > 100 µM

Structure (SMILES) | MIC [1, 15] [µM] | CC50 at 72 h [2] [µM] | logP [3] | other results
Cc1ccc2oc(Nc3c(NCc4ccccn4)c(=O)c3=O)nc2c1 | > 64 | > 64 | 2.13 | –
COc1ccc(-c2c(NCc3ccccn3)c(=O)c2=O)cc1 | 6.59 (≈ 1.94 µg/mL) | > 64 | 2.18 | fractional inhibitory concentration index (FICI) [5]: 0.63; Activity [6]: inactive; Activity [11]: inactive; MBC [4, 16]: 8 µM (≈ 2.35 µg/mL)
O=c1c(NCc2ccccn2)c(-c2ccc(C3CCCCC3)cc2)c1=O | > 64 | > 64 | 4.45 | –
O=c1c(NCc2ccccn2)c(Nc2ccccc2)c1=O | 15.1 (≈ 4.23 µg/mL) | > 64 | 1.58 | –
CCCNc1c(NCc2ccccn2)c(=O)c1=O | > 64 | > 64 | 0.82 | –
CC/C(=C(\c1ccccc1)c1ccc(OCCN(C)C)cc1)c1ccccc1 [TAMOXIFEN] | – | 5.03 | – | –
O=c1c(NCc2ccccn2)c(Nc2cc(C3CC3)n[nH]2)c1=O | > 64 | > 64 | 0.89 | –
O=c1c(NCc2ccccn2)c(-c2ccc(N3CCOCC3)cc2)c1=O | – | > 64 | – | fractional inhibitory concentration index (FICI) [5]: 0.37; MIC [12]: 0.5 µM (≈ 0.175 µg/mL); MIC [1]: 0.77 µM (≈ 0.269 µg/mL); Activity [6]: inactive; Selectivity Index [13]: > 1000; IC50 [14]: 0.03 µM; MBC [4]: 0.4 µM (≈ 0.14 µg/mL)
C#CCNc1c(NCc2ccccn2)c(=O)c1=O | > 64 | > 64 | 0.17 | –
O=c1c(NCc2ccccn2)c(N2CCN(c3ccccc3)CC2)c1=O | > 64 | 26.2 | 2.06 | –
O=c1c(NCc2ccccn2)c(N2CCNCC2)c1=O | > 64 | > 64 | -0.21 | –
O=c1c(NCc2ccccn2)c(Nc2nc3ccc(Cl)cc3o2)c1=O | > 64 | > 64 | 2.22 | –
O=c1c(NCc2ccccn2)c(Nc2nc3ccc([N+](=O)[O-])cc3o2)c1=O | > 64 | > 64 | 1.55 | –
COc1ccc(/C=C2/S/C(=N/N=C/c3ccccc3O)NC2=O)cc1 | – | – | – | MIC90 ([12]; Mycobacterium tuberculosis, H37Rv): 0.5 µg/mL (≈ 1.41 µM)
CCCCCCNc1c(NCc2ccccn2)c(=O)c1=O | > 64 | > 64 | 2.16 | –
O=c1c(NCCCBr)c(NCc2ccccn2)c1=O | > 64 | > 64 | 0.85 | –
